From PubChem BioAssay
In the library only some 11% were active in any assay of this set; here they are far more common.
D1 allo mod: allosterically modulates the human D1 dopamine receptor; P21728; HEK293 D1, CRE-luciferase, dopamine EC30 potentiation; actives deviate in either direction; B-score at 10 µM; 58,000 compounds, 5.9% hits; AID 641;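 active = luminescence count or its row- and column-corrected plate score outside the 99.7% band of the plate's sample wells, on either side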
Target sequence (P21728 whole entry, looked up): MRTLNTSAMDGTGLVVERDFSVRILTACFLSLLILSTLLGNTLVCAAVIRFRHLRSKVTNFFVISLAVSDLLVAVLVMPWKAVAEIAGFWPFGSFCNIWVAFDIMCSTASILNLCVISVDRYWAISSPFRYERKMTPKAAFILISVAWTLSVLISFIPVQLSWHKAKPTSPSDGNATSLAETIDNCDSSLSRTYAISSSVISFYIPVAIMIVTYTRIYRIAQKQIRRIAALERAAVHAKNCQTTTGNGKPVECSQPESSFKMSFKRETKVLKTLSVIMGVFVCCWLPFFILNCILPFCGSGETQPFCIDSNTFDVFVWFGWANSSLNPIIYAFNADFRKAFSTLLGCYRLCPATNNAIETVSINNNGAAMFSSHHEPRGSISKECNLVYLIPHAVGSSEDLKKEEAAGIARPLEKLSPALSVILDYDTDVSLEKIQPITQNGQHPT
M1 agonist: M1 muscarinic receptor agonism; CHO-M1 cells, Fluo-4 calcium fluorescence, agonist mode; stronger effect = higher value; 64,000 compounds, 3% hits; AID 626; B-score at 10 µM;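 active = fluorescence rise, raw or as B-score row- and column-corrected plate score, outside the 99.7% band of its plate's samples, either direction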
M1 antag: blocks the rat M1 muscarinic receptor response to acetylcholine; CHO-M1 cells, Fluo-4 calcium, ACh EC80 antagonist mode; stronger effect = lower value; P08482; 64,000 compounds, 3.4% hits; B-score at 10 µM;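 active = calcium fluorescence response, raw or row-and-column corrected B-score, differing from the plate sample mean either way at a set confidence level, mostly lower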
S1P3 agonist: agonists of human S1P3 receptor; S1P3 NFAT-BLA reporter cells, agonism, FRET ratio; relative to 1 µM S1P, basal subtracted; activation, % at 4.5 µM; 60,000 compounds, 0.1% hits; AID 373;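 active = activation above the screen-wide mean plus 3 SD, cut at about 4.5% in these data, passing the limit was not always enough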
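Measure – % activation relative to 1 µM S1P (100%), per plate · System – stable CHO line with human S1P3, Gα16, NFAT-BLA reporter · Timing – cells plated overnight, compound 4 h 37 °C, substrate 2 h RT · Technique – fluorescent BLA substrate, ex 405 nm, em 460/535 nm ratio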
S1P1 ag-PAM: activates or potentiates agonism at human S1P1 receptor; P21453; S1P1 CRE-bla cells, forskolin, beta-lactamase FRET, potentiator mode; S1P1 agonist co-added at EC20, 2 nM; 100% = saturating reference agonist, 0% = basal; activation, % at 9.5 µM; 56,000 compounds, 0.57% hits;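 active = activation above a cutoff set at the mean activation of all tested compounds plus 3 SD, cut at about 54% in these data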;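 also: forskolin at 4 µM as EC80 and the EC20 agonist is SEW2871; 100% = SEW2871 at its EC100 plus forskolin at EC80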
M1 agonist conf: confirmation of rat M1 muscarinic receptor agonists; CHO-M1 cells, Fluo-4 calcium fluorescence, agonist mode; actives lie on both sides; 1,700 compounds, 19% hits; fluorescence change (max-min) at 10 µM; shares compounds with M1 agonist;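 active = fluorescence change differs from the solvent-only DMSO control mean at a set confidence level in both duplicate runs; inconclusive = differs from solvent-only control mean in just one of two runs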;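 also: an EC20 dose of acetylcholine follows compound addition during the same imaging run; raw fluorescence intensity difference in instrument units with no normalization to controls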
M4 ag counter: counter-screen for M1 agonists: activity at rat M4 receptor. 1,700 compounds, 9% hits. fluorescence change (max-min) at 10 µM. shares compounds with M1 agonist. CHO M4/Gqi5 cells, Fluo-4 calcium fluorescence, agonist mode; actives lie on both sides;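 active = fluorescence change differing from the plate's solvent-only control wells at 99.7% confidence in both duplicates, whether higher or lower; inconclusive = differs from solvent controls in only one of two duplicates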
* hit, by the source's call.

Results for COC(=O)c1sc(NC(=O)c2ccoc2C)nc1C ?
D1 allo mod: 0.87; M1 agonist: 0.59; M1 antag: 0.33; S1P3 agonist: 0; S1P1 ag-PAM: -6

What do the screens show for `Cn1c(=O)c2c(ncn2CC(=O)OCc2ccccc2)n(C)c1=O`?
D1 allo mod: -0.42; M1 agonist: 0.18; M1 antag: 0.067; S1P3 agonist: 0; S1P1 ag-PAM: -10

What do the screens show for `CCOC(=O)Cc1csc(NC(=O)COc2ccc(N(C)S(=O)(=O)c3cccs3)cc2)n1`?
D1 allo mod: -0.9; M1 agonist: 6.2*; M1 antag: -0.69; M1 agonist conf: inconclusive; M4 ag counter: -23

What do the screens show for `C=CCNC(=O)CN(c1ccc(F)c(Cl)c1)S(C)(=O)=O`?
D1 allo mod: 0.3; M1 agonist: 0.96; M1 antag: 0.25; S1P3 agonist: -2

What do the screens show for `Cc1ccc(S(=O)(=O)N2CCN(C(=O)c3cc(=O)[nH]c4ccccc34)CC2)c(C)c1`?
D1 allo mod: 1.8; M1 agonist: 4.7*; M1 antag: -0.01; S1P3 agonist: 1; S1P1 ag-PAM: -7; M1 agonist conf: -28; M4 ag counter: -50

How did O=C(NC1CCCC1)c1cccnc1N1CCCCCC1 do in these assays?
D1 allo mod: -0.017; M1 agonist: 0.37; M1 antag: 0.47; S1P3 agonist: 0; S1P1 ag-PAM: -7

How did O=C(Nc1cccnc1)c1ccc(Cl)c(S(=O)(=O)N2CCCCCC2)c1 do in these assays?
D1 allo mod: 0.069; M1 agonist: 2.4*; M1 antag: -0.23; S1P3 agonist: -1; S1P1 ag-PAM: 3; M1 agonist conf: inconclusive; M4 ag counter: -48

What do the screens show for `O=C(c1cn(-c2ccccc2)nc1-c1ccc(Cl)s1)N1CCOCC1`?
D1 allo mod: 0.39; M1 agonist: 7.7*; M1 antag: -0.25; S1P3 agonist: 0; S1P1 ag-PAM: 6; M1 agonist conf: -27; M4 ag counter: -26

How did CC(C)C(c1nnnn1C1CCCCC1)N1CCN(c2ncccn2)CC1 (stereo not given) do in these assays?
D1 allo mod: -0.61; M1 agonist: 4.4*; M1 antag: 0.064; S1P3 agonist: -1; S1P1 ag-PAM: 8; M1 agonist conf: -14; M4 ag counter: -33

What do the screens show for `CC(=O)c1sc(NC(=O)C2(F)C(F)(F)C(F)(F)C(F)(F)C(F)(F)C2(F)F)nc1C`?
D1 allo mod: -2.1*; M1 agonist: 9.2*; M1 antag: 0.12; S1P3 agonist: -3; S1P1 ag-PAM: 111*; M1 agonist conf: 32; M4 ag counter: inconclusive

Results for Cn1c(NC(=O)c2ccc(Br)o2)cc(=O)n(C)c1=O ?
D1 allo mod: -0.19; M1 agonist: -0.037; M1 antag: 0.34; S1P3 agonist: -1

How did CCn1nnc(-c2ccccc2NC(=O)C(F)(F)F)n1 do in these assays?
D1 allo mod: 0.77; M1 agonist: -0.62; M1 antag: -0.041; S1P3 agonist: -1; S1P1 ag-PAM: -10

Results for CC(CCCC(C)(C)O)NCCO (stereo not given) ?
D1 allo mod: -0.21; M1 agonist: 0.12; M1 antag: 0.083; S1P3 agonist: -1; S1P1 ag-PAM: -4

What do the screens show for `COc1ccccc1-c1noc(CCC(=O)Nc2ccccc2Cl)n1`?
D1 allo mod: 0.003; M1 agonist: 0.045; M1 antag: 0.58; S1P3 agonist: 0; S1P1 ag-PAM: 0

What do the screens show for `Cc1ccccc1NC(=O)NCCCN1CCN(C2CCCCC2)CC1`?
D1 allo mod: 0.37; M1 agonist: -0.27; M1 antag: 0.022; S1P3 agonist: -1; S1P1 ag-PAM: -13

What do the screens show for `CC(C)Cn1cc(C(=O)N2CCN(c3ccccn3)CC2)c2c3ccccc3n(C)c2c1=O`?
D1 allo mod: -0.15; M1 agonist: 2.1; M1 antag: -0.48; S1P3 agonist: 0; S1P1 ag-PAM: 3
